Measurements from ChEMBL document CHEMBL1153955, “Indolylarylsulfones bearing natural and unnatural amino acids. Discovery of potent inhibitors of HIV-1 non-nucleoside wild type and resistant mutant strains reverse transcriptase and coxsackie B4 virus” (J Med Chem, 2009).

How the values were obtained:
[1] = Cytotoxicity against human HEL cells assessed as drug level causing microscopically detectable alteration of normal cell morphology after 3 days; assay type: cell-based
[2] = target: Human immunodeficiency virus type 1 reverse transcriptase (Human immunodeficiency virus 1, UniProt Q72547, Y181I); assay: Inhibition of HIV1 reverse transcriptase p66/p51 Y181I mutant; details: read-out: IC50
In short: (§1)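 Substrate was 0.5 µg poly(rA)/oligo(dT) 10:1 (0.3 µM 3′-OH ends) with 10 µM [³H]dTTP, at 37 °C. Acid-precipitable radioactivity was counted on GF/C filters after TCA washes.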

[3] = target: Human immunodeficiency virus type 1 reverse transcriptase (Human immunodeficiency virus 1, UniProt Q72547, L100I); assay: Inhibition of HIV1 reverse transcriptase p66/p51 L100I mutant; details: read-out: IC50; in short: as §1
Human alphaherpesvirus 1 [4] = assay: Antiviral activity against thymidine kinase deficient and acyclovir resistant HSV1 KOS in human HEL cells assessed as protection against virus-induced cytopathicity; assay type: functional, organism-based; details: Human alphaherpesvirus 1, KOS
Punta Toro virus = assay: Antiviral activity against Punta Toro virus in african green monkey Vero cells assessed as protection against virus-induced cytopathicity; assay type: functional, organism-based
In short: (§2)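 Confluent cell monolayers inoculated with 100 CCID₅₀ virus. After 1-2 h adsorption, residual virus removed and cultures incubated with varying compound concentrations. Cytopathicity scored once it reached completion in untreated infected controls. EC₅₀ = dose reducing virus-induced cytopathogenicity by 50%.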

Vaccinia virus = assay: Antiviral activity against Vaccinia virus Lederle in human HEL cells assessed as protection against virus-induced cytopathicity; assay type: functional, organism-based; details: Orthopoxvirus vaccinia
Influenza A virus [5] = assay: Antiviral activity against influenza H1N1 virus in MDCK cells assessed as reduction of virus-induced cytopathicity by visual cytopathic effect scoring method; assay type: functional, organism-based
[6] = tested on: Mammalian orthoreovirus 1; assay: Antiviral activity against Reovirus 1 in african green monkey Vero cells assessed as protection against virus-induced cytopathicity; assay type: functional, organism-based; details: Mammalian orthoreovirus 1, Vero; in short: as §2
Human alphaherpesvirus 2 = assay: Antiviral activity against HSV2 G in human HEL cells assessed as protection against virus-induced cytopathicity; assay type: functional, organism-based; details: Human alphaherpesvirus 2, strain G; in short: as §2
Influenza B virus [7] = assay: Antiviral activity against influenza B virus in MDCK cells assessed as reduction of virus-induced cytopathicity by MTS method; assay type: functional, organism-based
Influenza A virus H3N2 [8] = assay: Antiviral activity against influenza H3N2 virus in MDCK cells assessed as reduction of virus-induced cytopathicity by visual cytopathic effect scoring method; assay type: functional, organism-based
Coxsackievirus B4 [9] = assay: Antiviral activity against Coxsackievirus B4 in human HeLa cells assessed as protection against virus-induced cytopathicity; assay type: functional, organism-based; details: Enterovirus B; in short: as §2
[10] = Antiproliferative activity against human Molt4/C8 cells after 3 days; assay type: cell-based; details: MOLT-4, 72 h
In short: (§3)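 Cells seeded at 5 × 10⁴ to 7.5 × 10⁴ cells/200 µL with or without serial compound dilutions; incubated at 37 °C for 2 days (L1210) or 3 days (Molt4/C8, CEM). Cell numbers counted with a Coulter counter. CC₅₀ = concentration reducing proliferation by 50% versus untreated controls, read from plots of cell number (% of control) against concentration. Means of at least two independent experiments.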

[11] = tested on: Respiratory syncytial virus; assay: Antiviral activity against RSV Long in human HeLa cells assessed as protection against virus-induced cytopathicity; assay type: functional, organism-based; in short: as §2
Influenza A virus [12] = assay: Antiviral activity against influenza H1N1 virus in MDCK cells assessed as reduction of virus-induced cytopathicity by MTS method; assay type: functional, organism-based; details: Influenza A virus, H1N1, MDCK
CCRF-CEM = assay: Antiproliferative activity against human CEM cells after 3 days; assay type: cell-based; details: 72 h; in short: as §3
[13] = tested on: Vesicular stomatitis virus; assay: Antiviral activity against VSV in human HEL cells assessed as protection against virus-induced cytopathicity; assay type: functional, organism-based
[14] = tested on: Human immunodeficiency virus 1; assay: Antiviral activity against HIV1 3B in human CEM cells assessed as protection against virus-induced cytopathicity after 4 days; assay type: functional, organism-based; details: Human immunodeficiency virus 1, 3B, CCRF-CEM, 96 h
In short: (§4)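 CEM cells (~3 × 10⁵ cells/mL) infected with ~100 CCID₅₀ per mL of HIV-1 (IIIB) or HIV-2 (ROD), then seeded into wells containing compound dilutions. After 4 days at 37 °C, syncytium (giant cell) formation was examined microscopically. EC₅₀ = concentration protecting CEM cells from HIV cytopathicity by 50%.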

Human alphaherpesvirus 1 [15] = assay: Antiviral activity against HSV1 KOS in human HEL cells assessed as protection against virus-induced cytopathicity; assay type: functional, organism-based; details: Human alphaherpesvirus 1, KOS
[16] = target: Human immunodeficiency virus type 1 reverse transcriptase (Human immunodeficiency virus 1, UniProt Q72547, K103N); assay: Inhibition of HIV1 reverse transcriptase p66/p51 K103N mutant; details: read-out: IC50; in short: as §1
[17] = tested on: Vesicular stomatitis virus; assay: Antiviral activity against VSV in human HeLa cells assessed as protection against virus-induced cytopathicity; assay type: functional, organism-based
L1210 = assay: Antiproliferative activity against mouse L1210 cells after 2 days; assay type: cell-based; details: L1210, 48 h; in short: as §3
Influenza B virus [18] = assay: Antiviral activity against influenza B virus in MDCK cells assessed as reduction of virus-induced cytopathicity by visual cytopathic effect scoring method; assay type: functional, organism-based
Coxsackievirus B4 [19] = assay: Antiviral activity against Coxsackievirus B4 in african green monkey Vero cells assessed as protection against virus-induced cytopathicity; assay type: functional, organism-based; details: Enterovirus B; in short: as §2
[20] = Cytotoxicity against human HeLa cells assessed as drug level causing microscopically detectable alteration of normal cell morphology after 3 days; assay type: cell-based
In short: (§5)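 Serial compound dilutions added to confluent HeLa or Vero monolayers. MCC = minimum concentration causing microscopically detectable alteration of cell morphology after 3 days of incubation.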

Feline coronavirus = assay: Antiviral activity against Feline coronavirus in feline […] cells assessed as inhibition of virus-induced cytopathicity; assay type: functional, organism-based; details: Alphacoronavirus 1
[21] = Cytotoxicity against feline CRFK cells by MTS assay; assay type: cell-based, Felis catus; details: cat
[22] = Cytotoxicity against MDCK cells by MTS assay; assay type: cell-based, Canis lupus familiaris; details: dog
[23] = tested on: Human immunodeficiency virus 2; assay: Antiviral activity against HIV2 ROD in human CEM cells assessed as protection against virus-induced cytopathicity after 4 days; assay type: functional, organism-based; details: Human immunodeficiency virus 2, ROD, CCRF-CEM, 96 h; in short: as §4
Influenza A virus H3N2 [24] = assay: Antiviral activity against influenza H3N2 virus in MDCK cells assessed as reduction of virus-induced cytopathicity by MTS method; assay type: functional, organism-based
Human respirovirus 3 = assay: Antiviral activity against Parainfluenza virus type 3 in african green monkey Vero cells assessed as protection against virus-induced cytopathicity; assay type: functional, organism-based; details: Human respirovirus 3, Vero; in short: as §2
[25] = Cytotoxicity against MDCK cells assessed as drug level causing microscopically detectable alteration of normal cell morphology; assay type: cell-based, Canis lupus familiaris; details: dog
Felid alphaherpesvirus 1 = assay: Antiviral activity against Feline herpesvirus in feline […] cells assessed as inhibition of virus-induced cytopathicity; assay type: functional, organism-based
[26] = Cytotoxicity against african green monkey Vero cells assessed as drug level causing microscopically detectable alteration of normal cell morphology after 3 days; assay type: cell-based; details: chlorocebus sabaeus; in short: as §5
[27] = target: Human immunodeficiency virus type 1 reverse transcriptase (Human immunodeficiency virus 1, UniProt Q72547); assay: Inhibition of HIV1 reverse transcriptase p66/p51; details: read-out: IC50
Sindbis virus = assay: Antiviral activity against Sindbis virus in african green monkey Vero cells assessed as protection against virus-induced cytopathicity; assay type: functional, organism-based; in short: as §2

| Compound | MCC at 72 h [1] | IC50 [2] | IC50 [3] | EC50 (Human alphaherpesvirus 1 [4]) | EC50 (Punta Toro virus) | EC50 (Vaccinia virus) | EC50 (Influenza A virus [5]) | EC50 [6] | EC50 (Human alphaherpesvirus 2) | EC50 (Influenza B virus [7]) | EC50 (Influenza A virus H3N2 [8]) | EC50 (Coxsackievirus B4 [9]) | IC50 [10] | EC50 [11] | EC50 (Influenza A virus [12]) | IC50 (CCRF-CEM) | EC50 [13] | EC50 [14] | EC50 (Human alphaherpesvirus 1 [15]) | IC50 [16] | further results |
| --- | --- | --- | --- | --- | --- | --- | --- | --- | --- | --- | --- | --- | --- | --- | --- | --- | --- | --- | --- | --- | --- |
| Cc1cc(C)cc(S(=O)(=O)c2c(C(=O)NC(C)CC(N)=O)[nH]c3ccc(Cl)cc23)c1 (stereo not drawn) | 100 µM | 4.14 µM | 0.252 µM | > 20 µM | > 20 µM | > 20 µM | > 4 µM | > 20 µM | > 20 µM | > 4 µM | > 4 µM | 4.5 µM | 36 µM | > 20 µM | > 4 µM | 32 µM | > 20 µM | 0.026 µM | > 20 µM | 0.288 µM | EC50 [17]: > 20 µM; IC50 (L1210): 48 µM; EC50 (Influenza B virus [18]): > 4 µM; EC50 (Coxsackievirus B4 [19]): 16 µM; MCC at 72 h [20]: ≥ 20 µM; EC50 (Feline coronavirus): > 4 µM; CC50 [21]: 18.9 µM; CC50 [22]: 13.5 µM; EC50 [23]: 30 µM; EC50 (Influenza A virus H3N2 [24]): > 4 µM; EC50 (Human respirovirus 3): > 20 µM; MCC [25]: 20 µM; EC50 (Felid alphaherpesvirus 1): > 4 µM; MCC at 72 h [26]: 100 µM; IC50 [27]: 0.12 µM; EC50 (Sindbis virus): > 20 µM |
| Cc1cc(C)cc(S(=O)(=O)c2c(C(=O)NC(C)CS(N)(=O)=O)[nH]c3ccc(Cl)c(F)c23)c1 (stereo not drawn) | 20 µM | > 40 µM | 0.267 µM | > 4 µM | > 20 µM | > 4 µM | > 4 µM | > 20 µM | > 4 µM | > 4 µM | > 4 µM | > 4 µM | 12 µM | > 4 µM | > 4 µM | 16 µM | > 4 µM | 0.0039 µM | > 4 µM | 0.003 µM | EC50 [17]: > 4 µM; IC50 (L1210): 18 µM; EC50 (Influenza B virus [18]): > 4 µM; EC50 (Coxsackievirus B4 [19]): 12 µM; MCC at 72 h [20]: 20 µM; EC50 (Feline coronavirus): > 4 µM; CC50 [21]: 15 µM; CC50 [22]: 7.3 µM; EC50 [23]: > 10 µM; EC50 (Influenza A virus H3N2 [24]): > 4 µM; EC50 (Human respirovirus 3): > 20 µM; MCC [25]: 20 µM; EC50 (Felid alphaherpesvirus 1): > 4 µM; MCC at 72 h [26]: 100 µM; IC50 [27]: 0.036 µM; EC50 (Sindbis virus): 20 µM |
| Cc1cc(C)cc(S(=O)(=O)c2c(C(=O)NC(C)C(N)=O)[nH]c3ccc(Br)cc23)c1 (stereo not drawn) | 20 µM | 1.81 µM | 0.041 µM | > 4 µM | > 4 µM | > 4 µM | > 800 µM | > 4 µM | > 4 µM | > 800 µM | > 800 µM | 2 µM | 8.7 µM | 4 µM | > 800 µM | 10 µM | > 4 µM | 0.0019 µM | > 4 µM | 0.509 µM | EC50 [17]: > 4 µM; IC50 (L1210): 10 µM; EC50 (Influenza B virus [18]): > 800 µM; EC50 (Coxsackievirus B4 [19]): > 4 µM; MCC at 72 h [20]: 20 µM; EC50 (Feline coronavirus): > 4 µM; CC50 [21]: 9.2 µM; CC50 [22]: 1.7 µM; EC50 [23]: > 10 µM; EC50 (Influenza A virus H3N2 [24]): > 800 µM; EC50 (Human respirovirus 3): > 4 µM; MCC [25]: 4 µM; EC50 (Felid alphaherpesvirus 1): > 4 µM; MCC at 72 h [26]: 20 µM; IC50 [27]: 0.016 µM; EC50 (Sindbis virus): > 4 µM |
